The nature of data set [1]: Apical-to-basolateral permeability across Caco-2 monolayers. The format is in vitro ADME. To be noted: human.
The target in data set [2] is T1, PEPT1 (Homo sapiens, UniProt P46059).
T1 sequence (P46059 1-708): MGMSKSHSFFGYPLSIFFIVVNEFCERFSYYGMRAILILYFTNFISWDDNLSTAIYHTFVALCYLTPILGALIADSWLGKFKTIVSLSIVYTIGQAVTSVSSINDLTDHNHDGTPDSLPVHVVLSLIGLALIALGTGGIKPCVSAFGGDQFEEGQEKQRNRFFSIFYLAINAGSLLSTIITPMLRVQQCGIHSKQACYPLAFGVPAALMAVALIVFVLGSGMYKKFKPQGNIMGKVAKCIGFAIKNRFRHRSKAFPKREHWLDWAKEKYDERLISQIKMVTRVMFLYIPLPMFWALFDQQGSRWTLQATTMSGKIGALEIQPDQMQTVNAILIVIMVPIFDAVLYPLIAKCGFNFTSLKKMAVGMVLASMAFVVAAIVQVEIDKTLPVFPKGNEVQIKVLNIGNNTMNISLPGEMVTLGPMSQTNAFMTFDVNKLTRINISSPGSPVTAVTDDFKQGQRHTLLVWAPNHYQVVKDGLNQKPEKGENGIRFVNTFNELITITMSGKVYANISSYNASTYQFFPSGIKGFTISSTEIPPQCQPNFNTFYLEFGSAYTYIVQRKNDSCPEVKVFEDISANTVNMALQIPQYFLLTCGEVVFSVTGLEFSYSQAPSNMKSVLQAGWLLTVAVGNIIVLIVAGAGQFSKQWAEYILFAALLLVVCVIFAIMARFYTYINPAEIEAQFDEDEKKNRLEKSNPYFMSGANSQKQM
Kind of data set: [3H]Gly-Sar uptake inhibition in Caco-2 cells. The format is cell-based.

In data set [3] the test system is Capan-2 cells. The data set is described as follows: Cell proliferation. The format is cell-based. To be noted: Homo sapiens, Capan-2, pH 6, read-out: GI50 Capan-2. Put shortly:
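Capan-2 cells (passages 50-54) in antibiotic-free RPMI-1640 plus 10% FBS were plated at 125,000 per well and allowed 24 h to attach. After a rinse with pH 6.0 uptake buffer, they received test compound in the same buffer (twofold series, 4 to 0.25 mmol/L; buffer-only wells as 100% viability) for 4 h at 37 °C. Two washes and 24 h recovery in medium followed.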

For data set [4], the system named is AsPC-1 cells. The data set is described as follows: Cell proliferation. The format is cell-based. Particulars: Homo sapiens, ASPC1, pH 6, read-out: GI50 AsPC-1. Put shortly:
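AsPC-1 cells (passages 63-65) were grown antibiotic-free in RPMI-1640 with 10% FBS, seeded at 125,000 cells/well and left 24 h. They were washed with pH 6.0 uptake buffer and exposed 2 h at 37 °C to test compound (2-fold dilutions, 4 to 0.25 mmol/L, in that buffer); buffer alone served as 100% viability. Cells were washed twice and recovered 24 h in medium.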

The target in data set [5] is T1, PEPT1. Kind of data set: [3H]Gly-Sar uptake inhibition in Capan-2 cells. The format is cell-based.
Data set [6] addresses T1, PEPT1. Kind of data set: [3H]Gly-Sar uptake inhibition in AsPC-1 cells. The format is cell-based.

By Papp is commonly meant a coefficient for how fast a substance crosses the barrier. A high value points to ready permeation. Usually IC50 stands for the concentration at which inhibition is half-maximal. Low values mean greater potency, high ones weaker potency. As usually defined, the GI50 is the concentration at which growth is held to half of that of the control.

SMILES strings stand for the structures.

The compound `O=c1[nH]c(=O)n([C@H]2C[C@H](O)[C@@H](CO)O2)cc1F` [floxuridine, 5-fluoro-2′-deoxyuridine, reference compound] registered a Papp at 2 h, 0.1 mM in data set [1] of 0.69 ± 0.1 ×10⁻⁶ cm/s. The IC50 in data set [2] turned out to be 8.43 ± 2.66 mM; in data set [5], 16.1 ± 6.71 mM; in data set [6], 6.63 ± 1.52 mM. The GI50 in data set [3] and in data set [4] was more than 4 mM throughout.

Source of the values: article PMC2659690 (Molecular Pharmaceutics, 2008).
